HIF act: HIF pathway transcriptional activators, primary screen, cell-based, U2OS HRE-luciferase, luminescence. U2OS HRE-luciferase reporter; normalized: DMSO 0%, desferrioxamine 100%. activation, % at 7.5 µM (by protocol). 0.32% of 300,000 active;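 active = mean activation of at least 10% of the iron chelator positive control signal, with at least half of replicates also reaching 10%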
CSC inhib: cancer stem cell viability inhibitors, primary screen, luminescence; cancer stem cell-like cells viability; AID 2717, 2010; inhibition, % at 7.5 µM; 1.1% of 300,000 active; in the data active = inhibition above about 75%; tested in HMLE shEcad cells
T cruzi repl: inhibitors of intracellular T. cruzi growth, primary screen, luminescence, NIH3T3 host cells; T. cruzi beta-gal in NIH3T3, 90 h; inhibition, % (no concentration beside the values); 1.4% of 300,000 active;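 active = mean inhibition across valid replicates above about 55%, limit read from the data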;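 note: signal also drops with host cell toxicity which is not excluded here; 0% = plate median of DMSO wells and 100% = zero luminescence signal; higher percent means less beta-gal luminescence so fewer parasites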
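assay system = mouse NIH/3T3 fibroblasts infected with β-gal-expressing T. cruzi Tulahuen C4 | input = 5,000 NIH/3T3 host cells per well | buffer or medium = DMEM plus 2% FBS | timing = 3 h host attachment, then at least 90 h co-culture | measured by = GalScreen luminescence, 60 min | evaluation = luminescence reflecting intracellular parasite burden, expressed as percent inhibition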
Calb FLC: C. albicans growth inhibition with fluconazole, primary screen, CaCi-2 strain, Alamar Blue fluorescence | C. albicans CaCi-2 (fluconazole-resistant clinical isolate) + fluconazole, 48 h | growth inhibition, % (concentration not given with the values) | 0.57% of 300,000 active | AID 1979, 2009;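 active = growth inhibition above about 58% in most replicates, limit read from the data, passing the limit was not always enough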;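 note: all wells also contain fluconazole at 8 µg/ml as a sub-toxic cotreatment; 0% = median of DMSO wells and 100% = median of geldanamycin control wells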
Beta cell apopt: inhibitors of cytokine-induced beta cell apoptosis, primary screen, luminescence. INS-1E cytokine-induced death, ATP luminescence, 48 h; percent of positive-control rescue, neutral wells zero. protection from apoptosis, % (concentration not given with the values). 0.8% of 300,000 active;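 active = Every replicate reaches about 75%, or at least half do and their mean reaches it too, limit read from the data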;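 note: 0% = cytokine-treated negative control wells and 100% = positive control rescue; higher means more ATP so stronger rescue from cytokine killing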
PolyA inhibitor: polyadenylation inhibitors in yeast reporter cells, primary screen, luminescence, S. cerevisiae; S. cerevisiae SKY197-pL101 polyadenylation reporter, beta-gal luminescence; efflux-impaired pdr1/pdr3 knockout yeast; score 100 = 6 SD above DMSO; 0.02% of 300,000 active; activity score, % at 12 µM;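 active = lowest replicate activity score at least 50, where 100 means six control SD above control mean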;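 note: yeast exposed to compound for 9 h at 30 °C; higher score means more reporter readthrough which indicates perturbed polyadenylation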
* hit, by the source's call; ? = inconclusive; . = not tested or not shown. Most compounds without a hit are left out; they make up all but 3.1% or so of the library.

SMILES	HIF act	CSC inhib	T cruzi repl	Calb FLC	Beta cell apopt	PolyA inhibitor
Cc1cccc(Cn2cc(/C=C/[N+](=O)[O-])c3ccccc32)c1	0	109*	39	-5	-1	-4
CC1(C)CC(=O)C(N=Nc2cccc(F)c2C#N)=C(O)C1	0	3	-46	6	.	5
CCCCCCCCCCS(=O)(=O)N/N=C/c1ccc([N+](=O)[O-])cc1	0	86*	-2	-6	5	?
Cc1cccc(NC(=O)C(CC(C)C)NC(=O)C2CCC(C)CC2)n1 (stereo unspecified)	0	-6	-1	-5	2	-8
CCOc1ccc(S(=O)(=O)N2CCCC(C(=O)N3CCOCC3)C2)cc1C (stereo unspecified)	-1	13	-6	-3	1	1
OCc1ccc(N=Nc2ccccc2)cc1	10*	3	5	0	0	-4
Cc1nn(C)c(C)c1CN(C)S(=O)(=O)c1ccc(F)cc1	-1	2	2	14	4	6
CCOc1cc(N2CCOCC2)c(OCC)cc1NC(=O)c1ccc2ccccc2n1	0	16	58*	1	15	0
COc1cc(NC(=O)c2cc3ccccc3cc2O)c(OC)cc1Cl	-12	76*	-1	-6	111*	-4
Cc1ccc(OCCN2CCN(c3nc(NCc4ccco4)c4ccccc4n3)CC2)cc1	0	112*	70*	13	4	3
Cc1ccccc1C1c2[nH]c3ccccc3c2CCN1Cc1cccn1-c1ncccn1 (stereo unspecified)	0	.	55*	2	-1	4
Cc1cccc2sc(N(CCCN(C)C)C(=O)CCc3ccccc3)nc12	-2	-14	62*	4	7	1
Nc1nonc1-n1nnc(C(=O)N/N=C/c2cccc(F)c2)c1-c1ccccc1	0	0	2	-18	-6	4
CCCCCCCC/C=C\CCCCCCCC(=O)NCCO	.	-7	.	.	-2	.
CCN(C[C@H]1N[C@@](CC)(C(=O)OC)[C@H]2C(=O)N(Cc3ccccc3)C(=O)[C@@H]12)S(=O)(=O)c1ccc(C(C)(C)C)cc1	.	.	.	.	12	.
COc1ccc(/C=N/NC(N)=S)cc1	1	-2	-1	4	-9	-6
COC(=O)C1=C(Nc2ccc(C)cc2)C=C(C)C(C(=O)OC)C1c1cccc(OC)c1 (stereo unspecified)	1	-1	58*	7	11	4
CC1CC(C)CN(CCOCCSc2ccccc2)C1 (stereo unspecified)	0	29	60*	5	-1	-13
COc1cccc(C(Nc2ccccn2)c2c(NC(=O)c3ccco3)sc(C)c2C)c1 (stereo unspecified)	0	19	59*	-22	.	2
Cc1cc(-c2csc3nc[nH]c(=S)c23)cc(C)c1C	0	104*	1	49	22	7
Cc1ccc(C)c(OCC(=O)Nc2ccc(S(=O)(=O)Nc3onc(C)c3C)cc2)c1	0	-5	-10	0	3	2
Cc1ccc(CN(C)CCc2ccccn2)cc1	0	8	67*	-29	-3	4
c1ccc(SCCOCCN2CCOCC2)cc1	-17	13	12	-3	-1	2
c1ccc(CN2CCCC3(CCCN(Cc4nc(COc5ccccc5)no4)C3)C2)cc1 (stereo unspecified)	0	9	61*	-35	0	4
Cc1ccc(OCC(=O)Nc2ccccc2[N+](=O)[O-])c(Br)c1	2	-7	17	-8	-5	-8
c1ccc(-c2nc(NCc3cccnc3)c3ccccc3n2)cc1	0	8	37	-1	-1	-1
O=C(Oc1c(Cl)cc(Cl)c2cccnc12)c1cccs1	0	121*	75*	108*	75*	-39
COc1c(Cl)cc(Cl)cc1C(=O)Nc1ccc(CN2CCCCC2)cc1	0	72	56*	1	-2	-27
COc1ccc(-c2nc3ccccc3n2Cc2ccccc2)cc1	1	-5	38	-3	-4	-16
